Results published in the array DNA melting data of Ke et al. (doi:10.1101/2024.01.08.574731).

Key:
[1] = melting temperature; fluorescence melt of hairpins on a sequencing array, two-state fit, raised by 9.35 °C to match UV melts; conditions: sodium 0.088 M
In short: (§1)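 Bootstrapped two-state fits yielded melting temperature and folding enthalpy for library hairpins. Cy3 fluorescence, with annealed Cy3 and quencher oligos, was imaged on a sequenced MiSeq flow cell in 50 mM Na-HEPES pH 8.0, 25 mM NaCl in 2.5 °C steps up to 60 °C, and normalised to pre-quench Cy3 and to control constructs. Four replicates were combined by inverse variance, and fitted temperatures were raised by 9.35 °C to match UV melts.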

[2] = folding enthalpy; higher = less favourable; fluorescence melt of hairpins on a sequencing array, two-state fit; conditions: sodium 0.088 M
In short: as §1

| Sequence | Tm [1] [°C] | folding enthalpy [2] [kcal/mol] |
| --- | --- | --- |
| GATCAAATCTTTGATC ((((((....)))))) | 47.7 | -30.3 |
| CGCTGACGGAAACGTGCG (((..(((....)))))) | 47.5 | -26.1 |
| GATCTGATCGCAGATC ((((((....)))))) | 42.3 | -11.2 |
| GTAATCGGAAACGATCAC ((.((((....)))).)) | 33.9 | -25 |
| GGTTGAGGAAACTCAGTC (..((((....))))..) | 30.9 | -14.5 |
| GATCGTAGAAACGATC ((((((....)))))) | 51.1 | -35.2 |
| GCTCTAGAAATAGAGC ((((((....)))))) | 50.9 | -34.1 |
| GCGTCGCGAAAGCCATGC ((.(.((....)).).)) | 41.5 | -16.2 |
| GCTACACGAAAGTGAAGC (((.(((....))).))) | 54.2 | -35.3 |
| GGACTCTCGAAAGAGTCC (((..(((....)))))) | 60.9 | -42.7 |
| GGCGTAGGAAACCACGCC (((((.(....).))))) | 56.2 | -53.2 |
| GCGCCGGGAAACCAGCGC ((((.((....)).)))) | 59.1 | -44.5 |
| GAGCGGCGAAAGCCCCTC (((.(((....))).))) | 46.7 | -14.1 |
| GATGGCGAAAGCCTATC ((((((....))).))) | 44.3 | -12.7 |
| GCAGGCGAAAGCCTATGC ((((((....)))..))) | 47.6 | -13.9 |
| GATCTGTGCACAGATC ((((((....)))))) | 57.9 | -48.9 |
| GATCCAACACTGGATC ((((((....)))))) | 48.1 | -43 |
| GAGGACGAAAGTCTCCTC ((((((....)))..))) | 36.3 | -14.9 |
| CGGTAACGGAAACGTCCG (((..(((....)))))) | 37.9 | -24.6 |
| GTCAGCGAAAGCTGTGAC ((((((....)))..))) | 39.5 | -10.3 |
| GCGAGAGTCGC ((((...)))) | 55.5 | -11.3 |
| GCGACCGAAAGGTAGCGC ((((((....)))..))) | 68.5 | -31.7 |
| GATCACCCCGGTGATC ((((((....)))))) | 59.8 | -36.8 |

| Sequence | Tm [1] [°C] | folding enthalpy [2] [kcal/mol] |
| --- | --- | --- |
| GCGTACGGAAACGCACAC (.((.((....)).)).) | 38.1 | -12.6 |
| CGCACGGAAACGTGTGCG ((((((....)))..))) | 57.5 | -17.6 |
| GGGTTTACGAAAGTACCC (((..(((....)))))) | 41.2 | -24.2 |
| GTCGACGAAAGTCTTGAC ((((((....)))..))) | 36.2 | -15.4 |
| GATCGGGGAAACCCGACC (.(((((....))))).) | 43.5 | -13.6 |
| GATCGGCAGTCCGATC ((((((....)))))) | 56.7 | -37.7 |
| GGCCGACGAAAGTCGCC (((.(((....)))))) | 60.2 | -14.4 |
| GCAACGCGAAAGCTTGGC ((.(.((....)).).)) | 38.5 | -11.5 |
| GTGGTTGGAAACAACTAC ((.((((....)))).)) | 47.8 | -24.8 |
| GGAAGGCGAAAGCCGTCC (((.(((....))).))) | 58 | -15.5 |
| GCGAGGCGAAAGCTCCGC (((..((....))..))) | 60 | -25.2 |
| GCCCACGAAAGTGAGGGC ((((((....)))..))) | 59.9 | -28.2 |
| GGGCACGGAAACGTGTCC ((.((((....)))).)) | 63.4 | -40.8 |
| GTTAATCGAAAGATAAC (((.(((....)))))) | 30.1 | -16.8 |
| GTTCCAGGAAACCGGAAC (((((.(....).))))) | 45.6 | -45.4 |
| GAACTACGAAAGTAATTC (((.(((....))).))) | 31.5 | -17.3 |
| GAACCCCGAAAGGGATTC (((.(((....))).))) | 46 | -28.5 |
| GCGTTGCGAAAGCCGCGC (((..((....))..))) | 63.3 | -21.9 |
| GATCCCCTCTGGGATC ((((((....)))))) | 60.3 | -29 |
| GATCAATGTATTGATC ((((((....)))))) | 51 | -41.1 |
| GCACTGGGAAACCGGTGC ((((.((....)).)))) | 59.6 | -44.1 |
| GCGGTCGGAAACGACTGC ((.((((....)))).)) | 64.2 | -41.5 |
| ACCATGAAAATGGT (((((....))))) | 46.6 | -20.3 |

| Sequence | Tm [1] [°C] | folding enthalpy [2] [kcal/mol] |
| --- | --- | --- |
| GTCTTTCGAAAGAAGGAC (((.(((....))).))) | 47.4 | -31.5 |
| GGAATCGGAAACGATCCC ((.((((....)))).)) | 45.5 | -25.9 |
| GATCATGAATATGATC ((((((....)))))) | 54.5 | -46.8 |
| GCCAGCGAAAGCTTGGC ((((((....))).))) | 63.9 | -27.4 |
| GGCACTCCGAAAGGAGCC (((..(((....)))))) | 35.2 | -9.55 |
| GCCAGCGGAAACGCTAGC ((.((((....)))).)) | 49 | -20.5 |
| GTTTCGAAAGAAAC (((((....))))) | 53.6 | -29.1 |
| GCTTTGCGAAAGCCAAGC ((((.((....)).)))) | 52.6 | -23 |
| GATACCCCGAAAGGGATC (((..(((....)))))) | 33.3 | -12.4 |
| CAATCGAAAGATTG (((((....))))) | 51.3 | -22.6 |
| CGGTACGGAAACGTTCCG (((.(((....))).))) | 49.8 | -32.4 |
| CGATACGGAAACGTGTCG (((.(((....))).))) | 52.8 | -51.4 |
| GTAGTCCGAAAGGAGTAC (((.(((....))).))) | 54.1 | -43.5 |
| GATCAAATGTTGATC ((((((...)))))) | 41.2 | -26.6 |
| GATGGTGGAAACACCACC (.(((((....))))).) | 44.6 | -13.6 |
| GTCTAACCGAAAGGTGAC (((..(((....)))))) | 42.2 | -17.6 |
| GCTACCGAAAGGTCAGC ((((((....))).))) | 48.7 | -21.4 |
| GTAAGGGGAAACTCTTAC (((((.(....).))))) | 37.6 | -34.4 |
| GCTGTAGGAAACTGTAGC (((..((....))..))) | 29.2 | -11.7 |
| GATCGCGAAAGCGCAATC ((((((....)))..))) | 23.1 | -7.96 |
| GATCCTCCATAGGATC ((((((....)))))) | 51.1 | -33.5 |
| GCGATGGGAAACTGTCGC ((((..(....)..)))) | 49.2 | -47.3 |
| GCTGTAGCGAAAGCTAGC (((..(((....)))))) | 46.4 | -14 |

| Sequence | Tm [1] [°C] | folding enthalpy [2] [kcal/mol] |
| --- | --- | --- |
| GCGACCGAAAGGTATCGC ((((((....)))..))) | 50.5 | -27.7 |
| GATCCGAAGCGGATC ((((((...)))))) | 55.4 | -37 |
| GCGCAGCCGAAAGGCCGC (((..(((....)))))) | 57.9 | -16.7 |
| GAGATGGGAAACTGTCTC ((((..(....)..)))) | 33.2 | -21.5 |
| GGACTTCCGAAAGGATCC (((..(((....)))))) | 29.1 | -12.7 |
| GCAAGCGAAAGCTTATGC ((((((....)))..))) | 39.8 | -14.7 |
| GTAGTTGGAAACAGCTAC ((((.((....)).)))) | 42.9 | -29.4 |
| GATCTTTATAAGATC ((((((...)))))) | 44 | -33.3 |
| GCGGTTGGAAACAATCGC (((.(((....))).))) | 56.1 | -40.8 |
| GATCCAGTGATGGATC ((((((....)))))) | 56.6 | -35.2 |
| GTAGTCGAAAGACTAC ((((((....)))))) | 64.1 | -31.9 |
| GTTTCCGGAAACGGGAAC (((.(((....))).))) | 54 | -28.2 |
| GGTCCCGGAAACGGGATC (.(((((....))))).) | 57.1 | -24.2 |
| GCTCCCGAAAGGGCTAGC ((((((....)))..))) | 38.6 | -12.8 |
| GCTATACGAAAGTAAAGC (((.(((....))).))) | 42.8 | -28 |
| GGAGCCGAAAGGCGATCC ((((((....)))..))) | 51.6 | -9.49 |
| GGAATCGAAAGATATTCC ((((((....)))..))) | 29.7 | -16 |
| TGGGTGAAAACCCA (((((....))))) | 53.5 | -18.8 |
| GTAAGGGGAAACCTTTAC ((((.((....)).)))) | 33.9 | -27.1 |
| GAATCCGGAAACAGATTC (((((.(....).))))) | 31.3 | -19.5 |
| GTCTACGAAAGTATTGAC ((((((....)))..))) | 30.2 | -19.5 |
| GGTACGGGAAACCGCACC (((.(((....))).))) | 50.5 | -28.6 |
| GCACGTGGAAACACGCAC (..((((....))))..) | 29.2 | -9.68 |
